Source: ChEMBL document CHEMBL1275263, “Synthesis and evaluation of stilbene derivatives as a potential imaging agent of amyloid plaques” (Bioorg Med Chem, 2010)

Legend:
[1] = Binding affinity to amyloid beta (1 to 40)
Summary of the method: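 Aβ40 peptide in PBS (pH 7.4), brought to 200 final and shaken gently at 37 °C for 48 h to form fibrils, which were confirmed by ThT assay. Dye fluorescence was measured with the fibrils in PBS, with excitation and emission maxima determined by spectral scans. KD came from nonlinear regression fitting a one-site binding model, from 5 replicate experiments (N = 5).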

[2] = Binding to amyloid beta (1 to 40) fibrils assessed as fold increase in compound fluorescence at 30 uM by fluorescence assay relative to control

| Compound | Kd [1] | Ratio [2] |
| --- | --- | --- |
| Cc1ccc2c(c1)sc(-c1ccc(N(C)C)cc1)[n+]2C [THIOFLAVIN T] | 2300 nM |  |
| CNc1ccc(/C=C/c2ccc(Br)cc2)cc1 | 1130 nM | 25.8 |
| CN(CCO)c1ccc(/C=C/c2ccc(Br)cc2)cc1 | 1840 nM | 15.7 |
| CNc1ccc(/C=C/c2cccc(OC)c2)cc1 | 17900 nM | 9.3 |
| CNc1ccc(-c2nc3ccccc3s2)cc1 | 300 nM |  |
| CN(CCO)c1ccc(/C=C/c2cccc(Br)c2)cc1 | 2890 nM | 8.91 |
